The source made the active and inactive calls. The calls are words filed in the database; no cut-off is given here.
Experiments:
Conditions in all cases: dose 0.2-1 µM
[1] = molecular target: Histone-lysine N-methyltransferase ASH1L (Homo sapiens) (UniProt Q9NR48); experiment: Binding affinity to biotinylated ASH1L bromodomain (unknown origin) expressed in Escherichia coli at 0.2 to 1 uM by Biolayer Interferometric analysis
Method in brief: (§1)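 Bromodomains carrying a BirA biotin ligase targeting sequence, coexpressed with BirA in bacteria to give homogeneous in vivo biotin labelling, checked by mass spectrometry. Biotinylated proteins probed by biolayer interferometry with compound at two concentrations, 0.2 and 1.0 μM.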

[2] = molecular target: Bromodomain-containing protein 3 (Homo sapiens) (UniProt Q15059); experiment: Binding affinity to biotinylated BRD3 bromodomain-1 (unknown origin) expressed in Escherichia coli at 0.2 to 1 uM by Biolayer Interferometric analysis; method in brief: as §1
[3] = molecular target: Nucleosome-remodeling factor subunit BPTF (Homo sapiens) (UniProt Q12830); experiment: Binding affinity to biotinylated FALZ (unknown origin) expressed in Escherichia coli at 0.2 to 1 uM by Biolayer Interferometric analysis; method in brief: as §1
[4] = molecular target: SWI/SNF-related matrix-associated actin-dependent regulator of chromatin subfamily A member 4 (Homo sapiens, UniProt P51532); experiment: Binding affinity to biotinylated SMARCA4 (unknown origin) expressed in Escherichia coli at 0.2 to 1 uM by Biolayer Interferometric analysis; method in brief: as §1
[5] = molecular target: T1, Bromodomain-containing protein 9 (Homo sapiens) (UniProt Q9H8M2); experiment: Binding affinity to biotinylated BRD9 (unknown origin) expressed in Escherichia coli at 0.2 to 1 uM by Biolayer Interferometric analysis; method in brief: as §1
T1 sequence (whole entry): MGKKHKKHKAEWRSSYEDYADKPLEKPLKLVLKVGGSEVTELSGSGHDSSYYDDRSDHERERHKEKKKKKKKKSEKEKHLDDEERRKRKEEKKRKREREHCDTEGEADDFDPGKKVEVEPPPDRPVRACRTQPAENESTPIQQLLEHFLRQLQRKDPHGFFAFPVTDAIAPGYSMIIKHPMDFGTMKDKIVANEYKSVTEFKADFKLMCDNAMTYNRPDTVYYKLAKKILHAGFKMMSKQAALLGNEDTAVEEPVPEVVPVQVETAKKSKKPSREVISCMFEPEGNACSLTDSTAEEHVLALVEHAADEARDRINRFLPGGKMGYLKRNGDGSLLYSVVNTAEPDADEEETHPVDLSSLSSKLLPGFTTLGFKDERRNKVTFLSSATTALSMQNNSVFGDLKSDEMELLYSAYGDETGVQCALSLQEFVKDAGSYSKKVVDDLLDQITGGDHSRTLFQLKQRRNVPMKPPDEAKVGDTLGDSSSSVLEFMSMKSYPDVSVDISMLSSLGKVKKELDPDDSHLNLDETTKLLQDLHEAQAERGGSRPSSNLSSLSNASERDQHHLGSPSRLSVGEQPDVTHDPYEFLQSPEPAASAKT

[6] = molecular target: Histone acetyltransferase KAT2B (Homo sapiens) (UniProt Q92831); experiment: Binding affinity to biotinylated PCAF (unknown origin) expressed in Escherichia coli at 0.2 to 1 uM by Biolayer Interferometric analysis; method in brief: as §1
[7] = molecular target: Protein polybromo-1 (Homo sapiens) (UniProt Q86U86); experiment: Binding affinity to biotinylated PB1 bromodomain-5 (unknown origin) expressed in Escherichia coli at 0.2 to 1 uM by Biolayer Interferometric analysis; method in brief: as §1
[8] = molecular target: Nuclear body protein SP140 (Homo sapiens) (UniProt Q13342); experiment: Binding affinity to biotinylated SP140 (unknown origin) expressed in Escherichia coli at 0.2 to 1 uM by Biolayer Interferometric analysis; method in brief: as §1
[9] = molecular target: Peregrin (Homo sapiens) (UniProt P55201); experiment: Binding affinity to biotinylated BRPF1 bromodomain-1 (unknown origin) expressed in Escherichia coli at 0.2 to 1 uM by Biolayer Interferometric analysis; method in brief: as §1
[10] = molecular target: Protein polybromo-1 (Homo sapiens) (UniProt Q86U86); experiment: Binding affinity to biotinylated PB1 bromodomain-4 (unknown origin) expressed in Escherichia coli at 0.2 to 1 uM by Biolayer Interferometric analysis; method in brief: as §1
[11] = molecular target: Bromodomain-containing protein 4 (Homo sapiens) (UniProt O60885); experiment: Binding affinity to biotinylated BRD4 bromodomain-1 (unknown origin) expressed in Escherichia coli at 0.2 to 1 uM by Biolayer Interferometric analysis; method in brief: as §1
[12] = molecular target: Bromodomain-containing protein 2 (Homo sapiens) (UniProt P25440); experiment: Binding affinity to biotinylated BRD2 bromodomain-2 (unknown origin) expressed in Escherichia coli at 0.2 to 1 uM by Biolayer Interferometric analysis; method in brief: as §1
[13] = molecular target: Bromodomain and WD repeat-containing protein 3 (Homo sapiens) (UniProt Q6RI45); experiment: Binding affinity to biotinylated BRWD3 bromodomain-2 (unknown origin) expressed in Escherichia coli at 0.2 to 1 uM by Biolayer Interferometric analysis; method in brief: as §1
[14] = molecular target: PH-interacting protein (Homo sapiens) (UniProt Q8WWQ0); experiment: Binding affinity to biotinylated PHIP (unknown origin) expressed in Escherichia coli at 0.2 to 1 uM by Biolayer Interferometric analysis; method in brief: as §1
[15] = molecular target: Transcription initiation factor TFIID subunit 1 (Homo sapiens) (UniProt P21675); experiment: Binding affinity to biotinylated TAF1 bromodomain-1 (unknown origin) expressed in Escherichia coli at 0.2 to 1 uM by Biolayer Interferometric analysis; method in brief: as §1
[16] = molecular target: Bromodomain-containing protein 4 (Homo sapiens) (UniProt O60885); experiment: Binding affinity to biotinylated BRD4 bromodomain-2 (unknown origin) expressed in Escherichia coli at 0.2 to 1 uM by Biolayer Interferometric analysis; method in brief: as §1
[17] = molecular target: Bromodomain-containing protein 7 (Homo sapiens) (UniProt Q9NPI1); experiment: Binding affinity to biotinylated BRD7 (unknown origin) expressed in Escherichia coli at 0.2 to 1 uM by Biolayer Interferometric analysis; method in brief: as §1
[18] = molecular target: Chromatin remodeling regulator CECR2 (Homo sapiens) (UniProt Q9BXF3); experiment: Binding affinity to biotinylated CECR2 (unknown origin) expressed in Escherichia coli at 0.2 to 1 uM by Biolayer Interferometric analysis; method in brief: as §1
[19] = molecular target: Histone acetyltransferase KAT2A (Homo sapiens) (UniProt Q92830); experiment: Binding affinity to biotinylated GCN5L2 (unknown origin) expressed in Escherichia coli at 0.2 to 1 uM by Biolayer Interferometric analysis; method in brief: as §1
[20] = molecular target: Bromodomain and WD repeat-containing protein 1 (Homo sapiens) (UniProt Q9NSI6); experiment: Binding affinity to biotinylated WDR9 (unknown origin) expressed in Escherichia coli at 0.2 to 1 uM by Biolayer Interferometric analysis; method in brief: as §1
[21] = molecular target: Bromodomain-containing protein 1 (Homo sapiens) (UniProt O95696); experiment: Binding affinity to biotinylated BRD1 (unknown origin) expressed in Escherichia coli at 0.2 to 1 uM by Biolayer Interferometric analysis; method in brief: as §1
[22] = molecular target: ATPase family AAA domain-containing protein 2B (Homo sapiens) (UniProt Q9ULI0); experiment: Binding affinity to biotinylated KIAA1240 (unknown origin) expressed in Escherichia coli at 0.2 to 1 uM by Biolayer Interferometric analysis; method in brief: as §1

Chain of Protein polybromo-1 (Homo sapiens) (Q86U86 whole entry): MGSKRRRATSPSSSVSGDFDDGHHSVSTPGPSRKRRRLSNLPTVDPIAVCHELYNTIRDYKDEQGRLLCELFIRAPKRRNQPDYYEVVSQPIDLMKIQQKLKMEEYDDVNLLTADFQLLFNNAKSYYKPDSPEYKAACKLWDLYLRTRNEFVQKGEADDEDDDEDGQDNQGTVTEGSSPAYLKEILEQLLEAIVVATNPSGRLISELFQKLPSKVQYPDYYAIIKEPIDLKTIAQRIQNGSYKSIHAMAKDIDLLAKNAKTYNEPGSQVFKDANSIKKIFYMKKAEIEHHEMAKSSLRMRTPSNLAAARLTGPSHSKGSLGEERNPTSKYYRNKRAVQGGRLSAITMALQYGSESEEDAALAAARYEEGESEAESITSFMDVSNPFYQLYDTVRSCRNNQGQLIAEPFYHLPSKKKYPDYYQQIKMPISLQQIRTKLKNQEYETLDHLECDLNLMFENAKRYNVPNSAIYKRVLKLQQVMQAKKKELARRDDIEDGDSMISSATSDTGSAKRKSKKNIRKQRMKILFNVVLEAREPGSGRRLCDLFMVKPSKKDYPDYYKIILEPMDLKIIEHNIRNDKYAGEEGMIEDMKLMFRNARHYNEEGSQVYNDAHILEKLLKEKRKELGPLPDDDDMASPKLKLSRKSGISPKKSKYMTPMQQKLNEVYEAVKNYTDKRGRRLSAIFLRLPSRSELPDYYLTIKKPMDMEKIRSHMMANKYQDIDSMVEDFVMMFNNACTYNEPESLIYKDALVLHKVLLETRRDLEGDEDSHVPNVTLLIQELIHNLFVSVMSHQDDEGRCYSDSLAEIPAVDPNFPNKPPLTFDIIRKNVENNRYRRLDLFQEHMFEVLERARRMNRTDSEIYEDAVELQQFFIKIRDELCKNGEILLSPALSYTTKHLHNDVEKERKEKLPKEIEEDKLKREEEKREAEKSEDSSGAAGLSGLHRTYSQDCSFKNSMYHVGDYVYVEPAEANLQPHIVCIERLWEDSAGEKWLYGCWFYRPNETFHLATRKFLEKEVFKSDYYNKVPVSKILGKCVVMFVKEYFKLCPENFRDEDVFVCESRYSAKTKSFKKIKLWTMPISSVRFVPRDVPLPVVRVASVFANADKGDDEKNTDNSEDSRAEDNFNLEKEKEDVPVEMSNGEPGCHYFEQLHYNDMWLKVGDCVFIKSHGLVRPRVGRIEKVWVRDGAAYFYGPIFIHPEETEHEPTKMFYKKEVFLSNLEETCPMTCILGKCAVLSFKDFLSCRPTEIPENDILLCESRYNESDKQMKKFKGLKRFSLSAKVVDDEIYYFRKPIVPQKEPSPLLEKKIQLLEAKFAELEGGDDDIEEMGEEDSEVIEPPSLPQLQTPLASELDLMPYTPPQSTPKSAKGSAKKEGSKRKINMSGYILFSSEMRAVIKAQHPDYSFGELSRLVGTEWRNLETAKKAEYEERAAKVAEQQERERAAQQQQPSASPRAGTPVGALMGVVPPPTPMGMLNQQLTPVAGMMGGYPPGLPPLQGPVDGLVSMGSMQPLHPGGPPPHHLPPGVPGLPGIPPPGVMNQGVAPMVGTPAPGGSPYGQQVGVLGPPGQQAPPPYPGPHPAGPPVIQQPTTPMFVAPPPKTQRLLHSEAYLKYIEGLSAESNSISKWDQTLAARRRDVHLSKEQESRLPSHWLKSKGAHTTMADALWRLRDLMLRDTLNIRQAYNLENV
Chain of Bromodomain and WD repeat-containing protein 1 (Homo sapiens) (Q9NSI6 whole entry): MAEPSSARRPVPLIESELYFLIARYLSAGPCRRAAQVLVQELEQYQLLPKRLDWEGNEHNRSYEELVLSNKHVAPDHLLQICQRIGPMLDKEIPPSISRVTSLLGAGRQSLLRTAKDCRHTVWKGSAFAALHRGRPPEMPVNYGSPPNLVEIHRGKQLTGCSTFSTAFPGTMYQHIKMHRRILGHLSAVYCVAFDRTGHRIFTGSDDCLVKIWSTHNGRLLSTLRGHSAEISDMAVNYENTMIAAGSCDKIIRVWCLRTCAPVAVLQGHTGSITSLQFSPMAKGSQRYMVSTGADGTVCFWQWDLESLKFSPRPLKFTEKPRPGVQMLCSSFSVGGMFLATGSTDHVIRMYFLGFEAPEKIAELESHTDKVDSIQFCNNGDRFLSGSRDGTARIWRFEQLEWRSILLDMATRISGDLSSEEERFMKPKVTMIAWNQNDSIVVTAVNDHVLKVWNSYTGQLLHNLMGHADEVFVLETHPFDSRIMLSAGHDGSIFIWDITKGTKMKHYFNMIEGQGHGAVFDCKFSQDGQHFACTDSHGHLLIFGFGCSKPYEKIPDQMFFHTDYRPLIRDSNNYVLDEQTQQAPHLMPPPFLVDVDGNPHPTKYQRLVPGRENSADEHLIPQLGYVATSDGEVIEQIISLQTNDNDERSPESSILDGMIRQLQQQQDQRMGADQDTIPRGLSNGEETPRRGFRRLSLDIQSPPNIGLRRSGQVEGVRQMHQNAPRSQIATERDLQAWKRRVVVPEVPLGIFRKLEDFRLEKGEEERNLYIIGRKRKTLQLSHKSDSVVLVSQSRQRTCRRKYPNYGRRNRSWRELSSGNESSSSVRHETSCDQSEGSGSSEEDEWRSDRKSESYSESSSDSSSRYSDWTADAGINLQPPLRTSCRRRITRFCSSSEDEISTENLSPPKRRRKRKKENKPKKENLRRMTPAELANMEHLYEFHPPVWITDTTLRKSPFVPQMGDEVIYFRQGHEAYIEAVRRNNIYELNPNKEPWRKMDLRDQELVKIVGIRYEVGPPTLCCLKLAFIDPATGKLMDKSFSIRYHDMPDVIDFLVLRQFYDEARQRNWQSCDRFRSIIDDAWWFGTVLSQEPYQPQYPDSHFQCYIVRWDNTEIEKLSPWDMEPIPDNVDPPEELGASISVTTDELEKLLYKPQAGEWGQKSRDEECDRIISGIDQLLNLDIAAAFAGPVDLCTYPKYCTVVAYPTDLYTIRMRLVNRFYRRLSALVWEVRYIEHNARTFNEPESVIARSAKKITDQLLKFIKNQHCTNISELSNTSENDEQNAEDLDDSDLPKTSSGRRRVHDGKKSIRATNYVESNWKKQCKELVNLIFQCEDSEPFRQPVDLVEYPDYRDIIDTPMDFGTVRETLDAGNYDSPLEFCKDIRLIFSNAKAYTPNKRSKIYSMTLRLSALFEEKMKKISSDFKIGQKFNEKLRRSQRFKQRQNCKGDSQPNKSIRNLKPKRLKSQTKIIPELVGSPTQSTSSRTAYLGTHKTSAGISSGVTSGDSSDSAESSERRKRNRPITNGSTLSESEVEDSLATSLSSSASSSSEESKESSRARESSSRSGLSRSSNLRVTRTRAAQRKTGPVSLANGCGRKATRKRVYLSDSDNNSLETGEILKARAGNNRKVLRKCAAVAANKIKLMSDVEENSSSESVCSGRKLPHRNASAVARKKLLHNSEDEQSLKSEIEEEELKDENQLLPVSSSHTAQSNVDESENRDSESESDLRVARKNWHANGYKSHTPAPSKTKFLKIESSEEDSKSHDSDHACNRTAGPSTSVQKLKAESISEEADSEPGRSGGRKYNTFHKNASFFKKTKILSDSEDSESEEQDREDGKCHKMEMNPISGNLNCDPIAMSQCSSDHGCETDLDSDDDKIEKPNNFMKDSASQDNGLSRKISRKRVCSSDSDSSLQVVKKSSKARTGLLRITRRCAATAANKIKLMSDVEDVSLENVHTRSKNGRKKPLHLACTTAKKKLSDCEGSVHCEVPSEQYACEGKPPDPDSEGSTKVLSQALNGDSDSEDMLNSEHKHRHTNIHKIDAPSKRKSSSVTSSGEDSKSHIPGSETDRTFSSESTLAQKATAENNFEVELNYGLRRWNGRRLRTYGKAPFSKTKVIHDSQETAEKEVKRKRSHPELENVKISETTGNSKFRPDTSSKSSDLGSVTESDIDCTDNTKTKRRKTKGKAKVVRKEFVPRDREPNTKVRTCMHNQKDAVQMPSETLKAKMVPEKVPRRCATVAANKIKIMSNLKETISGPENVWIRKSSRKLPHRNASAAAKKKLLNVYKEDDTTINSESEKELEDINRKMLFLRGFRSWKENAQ
Chain of Bromodomain-containing protein 1 (Homo sapiens) (O95696 whole entry, the tested form may be a part): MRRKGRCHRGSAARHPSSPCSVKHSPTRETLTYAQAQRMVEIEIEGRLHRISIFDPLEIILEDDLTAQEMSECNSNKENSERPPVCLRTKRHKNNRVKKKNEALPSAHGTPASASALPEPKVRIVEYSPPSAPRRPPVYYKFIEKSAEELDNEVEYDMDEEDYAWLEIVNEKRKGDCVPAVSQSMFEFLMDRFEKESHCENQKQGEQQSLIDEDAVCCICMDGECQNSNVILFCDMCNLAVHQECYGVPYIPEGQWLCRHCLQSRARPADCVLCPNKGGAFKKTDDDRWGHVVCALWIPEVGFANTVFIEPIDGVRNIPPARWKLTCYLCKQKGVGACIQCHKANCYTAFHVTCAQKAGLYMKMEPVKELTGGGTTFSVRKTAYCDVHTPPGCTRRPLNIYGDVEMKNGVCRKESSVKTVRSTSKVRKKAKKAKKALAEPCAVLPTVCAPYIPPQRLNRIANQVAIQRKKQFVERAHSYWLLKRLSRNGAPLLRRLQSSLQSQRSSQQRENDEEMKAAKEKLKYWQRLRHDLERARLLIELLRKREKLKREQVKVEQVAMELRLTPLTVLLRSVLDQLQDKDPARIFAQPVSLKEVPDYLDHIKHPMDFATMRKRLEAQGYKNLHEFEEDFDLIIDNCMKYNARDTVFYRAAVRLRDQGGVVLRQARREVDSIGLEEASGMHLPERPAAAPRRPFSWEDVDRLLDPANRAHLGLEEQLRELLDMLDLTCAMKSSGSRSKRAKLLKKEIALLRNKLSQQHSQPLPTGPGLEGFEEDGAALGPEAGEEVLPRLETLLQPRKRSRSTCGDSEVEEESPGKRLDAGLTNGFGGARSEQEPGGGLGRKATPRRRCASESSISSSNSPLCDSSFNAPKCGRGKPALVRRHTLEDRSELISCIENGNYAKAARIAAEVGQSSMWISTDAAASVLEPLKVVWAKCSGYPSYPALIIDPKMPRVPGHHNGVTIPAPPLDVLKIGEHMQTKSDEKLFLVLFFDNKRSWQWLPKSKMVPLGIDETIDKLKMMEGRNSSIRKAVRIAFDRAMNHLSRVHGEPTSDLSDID

- Activity [1]: inactive
- Activity [2]: inactive
- Activity [3]: inactive
- Activity [4]: inactive
- Activity [5]: Active
- Activity [6]: inactive
- Activity [7]: inactive
- Activity [8]: inactive
- Activity [9]: inactive
- Activity [10]: inactive
- Activity [11]: inactive
- Activity [12]: inactive
- Activity [13]: inactive
- Activity [14]: inactive
- Activity [15]: inactive
- Activity [16]: inactive
- Activity [17]: inactive
- Activity [18]: inactive
- Activity [19]: inactive
- Activity [20]: inactive
- Activity [21]: inactive
- Activity [22]: inactive
Structure (SMILES): CCCOc1ccn2c(C(C)=O)cc(-c3cccc(OC)c3)c2c1

Reference: ChEMBL document CHEMBL5712886, “Discovery and Characterization of GSK2801, a Selective Chemical Probe for the Bromodomains BAZ2A and BAZ2B” (J Med Chem, 2016)
